# Experimental data as given in ChEMBL document CHEMBL1124334, “Hypolipidemic 2-[4-(1,1-dimethylethyl)phenyl]-4H-3,1-benzoxazin-4-ones. Structure-activity relationships of a novel series of high-density lipoprotein elevators” (1989).
# Assays:
# Assay type in all cases: functional
# [1] = Ratio of plasma HDL cholesterol/total cholesterol at 25 mg/kg for 3 days
# In short: (§1)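 Young male Wistar rats (120–150 g), groups of eight, fed ad libitum rodent diet with 0.5% w/w cholesterol and 0.25% cholic acid for 10 days. Compound suspended in 0.5% w/w tragacanth mucilage and given daily by stomach tube over the final 3 days; controls got vehicle. After overnight starvation, rats were killed 3 h post final dose and cardiac blood taken into heparin.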
# Rattus norvegicus [2] = species on record: Rattus norvegicus; experiment: The compound was tested for % change in plasma triglycerides in normocholesterolemic rats at 0.2 % composition of dose with diet given in a period of 7 days
# In short: (§2)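 Young male Wistar rats (120–150 g) fed basal powdered rodent diet ad libitum, with compound mixed into the diet at 0.2% w/w for 3 or 7 days. Plasma triglyceride and total cholesterol were then measured by standard enzymatic methods. Results are % change relative to controls.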
# Rattus norvegicus [3] = experiment: Percent change in plasma triglycerides in cholesterol-fed rats at 200 mg/kg dose given in a period of 3 days; in short: as §1
# Rattus norvegicus [4] = experiment: Percent change in plasma total cholesterol in cholesterol-fed rats at 200 mg/kg dose given in a period of 3 days; in short: as §1
# Rattus norvegicus [5] = experiment: Percent change in plasma HDL cholesterol in cholesterol-fed rats at 200 mg/kg dose given in a period of 3 days; in short: as §1
# Rattus norvegicus [6] = species on record: Rattus norvegicus; experiment: The compound was tested for % change in plasma total cholesterol in normocholesterolemic rats at 0.2 % composition of dose with diet given in a period of 7 days; in short: as §2
# Rattus norvegicus [7] = species on record: Rattus norvegicus; experiment: The compound was tested for % change in plasma triglycerides in normocholesterolemic rats at 0.2 % composition of dose with diet given in a period of 3 days; in short: as §2
# Rattus norvegicus [8] = species on record: Rattus norvegicus; experiment: Change in plasma total cholesterol in normocholesterolemic rats at 0.2 % composition of dose with diet given in a period of 3 days.; in short: as §2
# Rattus norvegicus [9] = experiment: Ratio of plasma HDL cholesterol/total cholesterol at 200 g/kg for 3 days; conditions: in the assay text read “200 mg/kg” for “200 g/kg”; in short: as §1
# Rattus norvegicus [10] = species on record: Rattus norvegicus; experiment: Change in plasma triglycerides in normocholesterolemic rats at 0.2 % composition of dose with diet given in a period of 3 days.; in short: as §2
# Rattus norvegicus [11] = experiment: The compound was tested for % change in plasma HDL cholesterol in cholesterol-fed rats at 200 mg/kg dose given in a period of 3 days;; in short: as §1
# Rattus norvegicus [12] = species on record: Rattus norvegicus; experiment: Tested for % change in plasma triglycerides in normocholesterolemic rats at 0.2 % composition of dose with diet given in a period of 3 days; in short: as §2
# Rattus norvegicus [13] = species on record: Rattus norvegicus; experiment: Tested for % change in plasma total cholesterol in normocholesterolemic rats at 0.2 % composition of dose with diet given in a period of 3 days; in short: as §2
# Rattus norvegicus [14] = experiment: The compound was tested for % change in plasma HDL cholesterol in cholesterol-fed rats at 100 mg/kg dose given in a period of 3 days; in short: as §1
# [15] = Ratio of plasma HDL cholesterol/total cholesterol at 100 mg/kg for 3 days; in short: as §1
# [16] = Ratio of plasma HDL cholesterol/total cholesterol at 200 mg/kg for 3 days; in short: as §1
# Rattus norvegicus [17] = experiment: The compound was tested for % change in plasma total cholesterol in cholesterol-fed rats at 50 mg/kg dose given in a period of 3 days; in short: as §1
# Rattus norvegicus [18] = experiment: The compound was tested for % change in plasma total cholesterol in cholesterol-fed rats at 25 mg/kg dose given in a period of 3 days; in short: as §1
# Rattus norvegicus [19] = experiment: % change in plasma triglycerides in cholesterol-fed rats at 100 mg/kg dose given in a period of 3 days administered orally; conditions: route oral; in short: as §1
# Rattus norvegicus [20] = experiment: The compound was tested for % change in plasma total cholesterol in cholesterol-fed rats at 100 mg/kg dose given in a period of 3 days; in short: as §1
# Rattus norvegicus [21] = experiment: The compound was tested for % change in plasma HDL cholesterol in cholesterol-fed rats at 25 mg/kg dose given in a period of 3 days; in short: as §1
# Rattus norvegicus [22] = experiment: The compound was tested for % change in plasma triglycerides in cholesterol-fed rats at 50 mg/kg dose given in a period of 3 days; in short: as §1
# Rattus norvegicus [23] = experiment: The compound was tested for % change in plasma triglycerides in cholesterol-fed rats at 25 mg/kg dose given in a period of 3 days; in short: as §1
# [24] = Ratio of plasma HDL cholesterol/total cholesterol at 50 mg/kg for 3 days; in short: as §1
# Rattus norvegicus [25] = experiment: The compound was tested for % change in plasma HDL cholesterol in cholesterol-fed rats at 50 mg/kg dose given in a period of 3 days; in short: as §1
# Rattus norvegicus [26] = species on record: Rattus norvegicus; experiment: tested for % change in plasma triglycerides in normocholesterolemic rats at 0.2 % composition of dose with diet given in a period of 3 days; in short: as §2
# Rattus norvegicus [27] = experiment: The compound was tested for % change in plasma triglycerides in cholesterol-fed rats at 100 mg/kg dose given in a period of 3 days; in short: as §1
# [28] = dose 200 mg/kg, in the assay text read “200 mg/kg” for “25 mg/kg”
Structure (SMILES),Change (Rattus norvegicus [2]) [%],Change (Rattus norvegicus [3]) [%],Change (Rattus norvegicus [4]) [%],Change (Rattus norvegicus [5]) [%],Change (Rattus norvegicus [6]) [%],Change (Rattus norvegicus [8]) [%],Change in HDL/total cholesterol ratio (Rattus norvegicus [9]),other results
Cc1ccc2nc(-c3ccccc3)oc(=O)c2c1,-1,-4,-2,-2,-12,–,–,"Ratio [1, 28]: 4"
Cc1ccc2nc(-c3ccc(CC(C)(C)C)cc3)oc(=O)c2c1,–,23,-12,28,–,-10,–,"Ratio [1, 28]: 50; Change (Rattus norvegicus [7]): 16%"
CC(C)(C)c1ccc(C(=O)Nc2ccc(Br)cc2C(=O)[O-])cc1.[Na+],–,15,-7,–,–,-42,64,Change (Rattus norvegicus [10]): -18%; Change (Rattus norvegicus [11]): 57%
CC(C)(C)c1ccc(C(=O)O)cc1,-41,-38,-62,-50,-38,–,60,–
Cc1ccc2nc(-c3ccc(C(C)C)cc3)oc(=O)c2c1,–,-17,-26,33,–,-11,–,"Ratio [1, 28]: 79; Change (Rattus norvegicus [10]): 7%"
Cc1ccc(NC(=O)c2ccc(C(C)(C)C)cc2)c(C(=O)O)c1,–,8,-9,91,–,–,47,Change (Rattus norvegicus [12]): -16%; Change (Rattus norvegicus [13]): -15%
CC(C)(C)c1ccc(-c2nc3ccc([N+](=O)[O-])cc3c(=O)o2)cc1,-27,-19,-23,-8,1,–,13,–
Cc1ccc2nc(-c3cccc(C(C)(C)C)c3)oc(=O)c2c1,25,22,43,50,-4,–,–,"Ratio [1, 28]: 3"
O=C(O)c1cccnc1 [NIACIN],-3,-39,-29,20,-4,–,–,Ratio (Rattus norvegicus [9]): 63
Cc1ccc2nc(-c3ccc(C(C)(C)C)cc3)oc(=O)c2c1,-33,-17,-27,50,-15,–,–,Ratio ([1]; dose 25 mg/kg): 31; Change (Rattus norvegicus [14]): 15%; Ratio [15]: 65; Ratio [16]: 92; Change (Rattus norvegicus [17]): -19%; Change (Rattus norvegicus [18]): -5%; Change (Rattus norvegicus [19]): -18%; Change (Rattus norvegicus [20]): -34%; Change (Rattus norvegicus [21]): 30%; Change (Rattus norvegicus [22]): 21%; Change (Rattus norvegicus [23]): -1%; Ratio [24]: 56; Change (Rattus norvegicus [25]): 31%
Cc1ccc2nc(-c3ccccc3C(C)(C)C)oc(=O)c2c1,-13,-25,-6,-3,-11,–,–,"Ratio [1, 28]: 6"
CC(C)(C)c1ccc(-c2nc3ccccc3c(=O)o2)cc1,-32,-26,-41,49,-24,–,131,–
CC(C)(C)c1ccc(-c2nc3ccc(Br)cc3c(=O)o2)cc1,-40,-3,-25,74,-39,-47,114,Change (Rattus norvegicus [14]): 71%; Ratio [15]: 110; Change (Rattus norvegicus [26]): -16%; Change (Rattus norvegicus [17]): -12%; Change (Rattus norvegicus [20]): -25%; Change (Rattus norvegicus [22]): 6%; Ratio [24]: 49; Change (Rattus norvegicus [27]): -6%; Change (Rattus norvegicus [25]): 40%
CC(C)(C)c1ccc(-c2nc3ccc(I)cc3c(=O)o2)cc1,-35,-3,-26,17,-48,–,50,–
CC(C)(C)c1ccc(-c2nc3ccc(N)cc3c(=O)o2)cc1,–,-11,-25,4,–,4,25,Change (Rattus norvegicus [10]): 1%
CCCCCCCCc1ccc2nc(-c3ccc(C(C)(C)C)cc3)oc(=O)c2c1,–,-7,-9,35,–,-1,29,Change (Rattus norvegicus [10]): -14%
CCOC(=O)C(C)(C)Oc1ccc(Cl)cc1 [CLOFIBRATE],-48,-10,-30,-10,-27,–,8,–
CC(C)(C)c1ccc(-c2nc3ccc(NS(=O)(=O)c4ccccc4)cc3c(=O)o2)cc1,–,-7,7,30,–,5,35,Change (Rattus norvegicus [10]): 27%
CC(C)(C)c1ccc(-c2nc3ccc(Cl)cc3c(=O)o2)cc1,-36,-30,-18,16,-31,–,31,–
